Source: ChEMBL document CHEMBL1146563, “CT2108A and B: New fatty acid synthase inhibitors as antifungal agents” (J Nat Prod, 2003)
Values after ≈ are worked out from the molar mass of the structure shown. Active and inactive are the calls of the source. The calls are words filed in the database; no cut-off is given here.

What was measured:
Papiliotrema laurentii [1] = test: Antifungal activity against Cryptococcus laurentii after 48 hrs; assay type: functional
Summary of the method: (§1)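 Minimum inhibitory concentration against clinical isolates, read at 24 h and at 48 h. Isolates tested: C. albicans 4, C. tropicalis 1, C. lusitaniae 3, C. guilliermondii 1, C. krusei 3, C. glabrata 3, C. parapsilosis 4, C. dubliniensis 2, S. cerevisiae 4, Cryptococcus neoformans 2, Cryptococcus laurentii 2.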

Candida tropicalis [2] = test: Antifungal activity against Candida tropicalis after 48 hrs; assay type: functional; summary of the method: as §1
Candida parapsilosis [3] = test: Antifungal activity against Candida parapsilosis after 24 hrs; assay type: functional; details: Lodderomyces parapsilosis; summary of the method: as §1
[4] = test system: Meyerozyma guilliermondii; test: Antifungal activity against Candida guilliermondii after 48 hrs; assay type: functional; summary of the method: as §1
Cryptococcus neoformans [5] = test: Antifungal activity against Cryptococcus neoformans after 24 hrs; assay type: functional; summary of the method: as §1
Candida albicans [6] = test: Antifungal activity against Candida albicans assessed as clear zone of inhibition by disk diffusion assay; assay type: functional
Summary of the method: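 Disk diffusion on C. albicans; the zone of inhibition is measured in mm.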

Clavispora lusitaniae [7] = test: Antifungal activity against Candida lusitaniae after 48 hrs; assay type: functional; summary of the method: as §1
Candida dubliniensis [8] = test: Antifungal activity against Candida dubliniensis after 24 hrs; assay type: functional; summary of the method: as §1
Clavispora lusitaniae [9] = test: Antifungal activity against Candida lusitaniae after 24 hrs; assay type: functional; summary of the method: as §1
Saccharomyces cerevisiae [10] = test: Antifungal activity against Saccharomyces cerevisiae after 48 hrs; assay type: functional; summary of the method: as §1
[11] = test system: Meyerozyma guilliermondii; test: Antifungal activity against Candida guilliermondii after 24 hrs; assay type: functional; summary of the method: as §1
Pichia kudriavzevii [12] = test: Antifungal activity against Candida krusei after 24 hrs; assay type: functional; summary of the method: as §1
Candida albicans [13] = test: Antifungal activity against Candida albicans by microdilution spectrophotometric method; assay type: functional
Fatty acid synthase = Fatty acid synthase (Homo sapiens, UniProt P49327); test: Inhibition of FAS in human ZR-75-1 cells by spectrophotometry; assay type: cell-based
Sequence of Fatty acid synthase (P49327 whole entry): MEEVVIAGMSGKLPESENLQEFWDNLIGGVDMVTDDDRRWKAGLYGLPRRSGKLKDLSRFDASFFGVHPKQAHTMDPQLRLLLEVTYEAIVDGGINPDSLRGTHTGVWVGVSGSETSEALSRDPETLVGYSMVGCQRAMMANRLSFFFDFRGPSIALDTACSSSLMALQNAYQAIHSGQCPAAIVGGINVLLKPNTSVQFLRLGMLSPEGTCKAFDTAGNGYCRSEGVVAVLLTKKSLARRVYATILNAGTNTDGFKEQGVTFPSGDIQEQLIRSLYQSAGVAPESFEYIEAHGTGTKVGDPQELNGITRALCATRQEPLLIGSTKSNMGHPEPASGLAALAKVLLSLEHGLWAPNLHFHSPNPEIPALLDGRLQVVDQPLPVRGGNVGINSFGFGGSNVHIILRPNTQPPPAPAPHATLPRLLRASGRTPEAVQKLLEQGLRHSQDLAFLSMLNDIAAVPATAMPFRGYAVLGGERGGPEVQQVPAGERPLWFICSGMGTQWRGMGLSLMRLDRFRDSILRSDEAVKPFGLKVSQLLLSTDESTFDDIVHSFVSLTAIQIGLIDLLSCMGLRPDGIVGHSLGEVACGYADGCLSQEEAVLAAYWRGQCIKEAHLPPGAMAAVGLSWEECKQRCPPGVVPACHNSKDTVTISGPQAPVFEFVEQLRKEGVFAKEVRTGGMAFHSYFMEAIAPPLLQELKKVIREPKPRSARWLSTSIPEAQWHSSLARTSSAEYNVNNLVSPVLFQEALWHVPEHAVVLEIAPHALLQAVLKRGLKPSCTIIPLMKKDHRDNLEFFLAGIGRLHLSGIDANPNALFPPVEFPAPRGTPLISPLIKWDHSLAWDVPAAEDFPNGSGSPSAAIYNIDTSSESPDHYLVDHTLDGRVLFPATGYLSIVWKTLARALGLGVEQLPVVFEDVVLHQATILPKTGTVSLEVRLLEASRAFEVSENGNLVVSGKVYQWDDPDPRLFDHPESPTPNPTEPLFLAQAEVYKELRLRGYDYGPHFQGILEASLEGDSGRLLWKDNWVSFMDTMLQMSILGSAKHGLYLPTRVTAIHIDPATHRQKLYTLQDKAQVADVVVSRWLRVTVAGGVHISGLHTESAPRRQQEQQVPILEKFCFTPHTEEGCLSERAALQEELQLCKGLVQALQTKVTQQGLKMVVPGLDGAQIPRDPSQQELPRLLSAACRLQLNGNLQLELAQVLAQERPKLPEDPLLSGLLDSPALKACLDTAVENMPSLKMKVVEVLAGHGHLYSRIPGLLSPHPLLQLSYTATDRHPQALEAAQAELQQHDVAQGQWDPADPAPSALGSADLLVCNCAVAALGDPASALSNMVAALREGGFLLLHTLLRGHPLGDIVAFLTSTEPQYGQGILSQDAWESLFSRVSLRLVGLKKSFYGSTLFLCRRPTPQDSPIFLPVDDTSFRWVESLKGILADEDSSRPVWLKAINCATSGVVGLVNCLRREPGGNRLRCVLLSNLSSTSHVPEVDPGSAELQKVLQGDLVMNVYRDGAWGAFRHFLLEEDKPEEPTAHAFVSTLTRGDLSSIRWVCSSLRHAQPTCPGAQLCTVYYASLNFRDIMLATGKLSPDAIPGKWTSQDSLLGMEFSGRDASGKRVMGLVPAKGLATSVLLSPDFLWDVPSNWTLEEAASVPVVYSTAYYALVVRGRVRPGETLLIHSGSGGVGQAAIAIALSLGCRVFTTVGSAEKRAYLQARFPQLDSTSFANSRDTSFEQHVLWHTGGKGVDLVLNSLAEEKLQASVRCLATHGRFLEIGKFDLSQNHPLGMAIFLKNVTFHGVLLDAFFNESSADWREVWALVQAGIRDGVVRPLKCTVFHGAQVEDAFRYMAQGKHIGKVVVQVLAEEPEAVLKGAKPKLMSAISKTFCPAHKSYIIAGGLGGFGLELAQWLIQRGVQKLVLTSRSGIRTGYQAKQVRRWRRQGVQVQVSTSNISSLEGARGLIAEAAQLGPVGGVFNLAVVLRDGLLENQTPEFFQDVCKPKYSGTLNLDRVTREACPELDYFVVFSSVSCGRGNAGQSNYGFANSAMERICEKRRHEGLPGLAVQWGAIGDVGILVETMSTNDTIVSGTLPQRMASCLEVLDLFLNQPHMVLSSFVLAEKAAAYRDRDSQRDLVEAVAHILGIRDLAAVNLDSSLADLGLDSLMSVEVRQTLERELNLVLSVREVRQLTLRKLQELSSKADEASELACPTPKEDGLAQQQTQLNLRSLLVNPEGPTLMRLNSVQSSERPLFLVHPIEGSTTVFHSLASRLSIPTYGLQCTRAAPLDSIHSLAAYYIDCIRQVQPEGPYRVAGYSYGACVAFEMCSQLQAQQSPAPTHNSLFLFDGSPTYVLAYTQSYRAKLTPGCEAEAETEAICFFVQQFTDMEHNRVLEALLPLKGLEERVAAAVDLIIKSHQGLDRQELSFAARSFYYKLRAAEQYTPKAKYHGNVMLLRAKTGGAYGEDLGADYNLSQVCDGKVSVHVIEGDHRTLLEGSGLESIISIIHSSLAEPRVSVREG

Candida dubliniensis [14] = test: Antifungal activity against Candida dubliniensis after 48 hrs; assay type: functional; summary of the method: as §1
Pichia kudriavzevii [15] = test: Antifungal activity against Candida krusei after 48 hrs; assay type: functional; summary of the method: as §1
Candida tropicalis [16] = test: Antifungal activity against Candida tropicalis after 24 hrs; assay type: functional; summary of the method: as §1
Candida albicans [17] = test: Antifungal activity against Candida albicans after 48 hrs; assay type: functional; summary of the method: as §1
Cryptococcus neoformans [18] = test: Antifungal activity against Cryptococcus neoformans after 48 hrs; assay type: functional; summary of the method: as §1
Papiliotrema laurentii [19] = test: Antifungal activity against Cryptococcus laurentii after 24 hrs; assay type: functional; summary of the method: as §1
Saccharomyces cerevisiae [20] = test: Antifungal activity against Saccharomyces cerevisiae after 24 hrs; assay type: functional; summary of the method: as §1
Candida parapsilosis [21] = test: Antifungal activity against Candida parapsilosis after 48 hrs; assay type: functional; details: Lodderomyces parapsilosis; summary of the method: as §1
Nakaseomyces glabratus [22] = test: Antifungal activity against Candida glabrata after 48 hrs; assay type: functional; summary of the method: as §1
Candida albicans [23] = test: Antifungal activity against Candida albicans by microdilution spectrophotometric method in presence of mysteric acid; assay type: functional
Summary of the method: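 Growth inhibition of C. albicans in a medium supplemented with 1.0% Tween 40 and 0.03% mysteric acid (long-chain fatty acids).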

[24] = Inhibition of Candida albicans SC5314 FAS by spectrophotometry
Nakaseomyces glabratus [25] = test: Antifungal activity against Candida glabrata after 24 hrs; assay type: functional; summary of the method: as §1
Candida albicans [26] = test: Antifungal activity against Candida albicans after 24 hrs; assay type: functional; summary of the method: as §1
Candida albicans [27] = test: Antifungal activity against Candida albicans assessed as hazy zone of inhibition by disk diffusion assay; assay type: functional
Summary of the method: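 Disk diffusion on C. albicans; the zone of growth inhibition around the disk is read and reported as diameter in mm.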

| SMILES | MIC (Papiliotrema laurentii [1]) [µg/mL] | MIC (Candida parapsilosis [3]) [µg/mL] | MIC [4] [µg/mL] | MIC (Cryptococcus neoformans [5]) [µg/mL] | inhibition zone (IZ) (Candida albicans [6]) [mm] | MIC (Clavispora lusitaniae [7]) [µg/mL] | MIC (Candida dubliniensis [8]) [µg/mL] | MIC (Clavispora lusitaniae [9]) [µg/mL] | MIC (Saccharomyces cerevisiae [10]) [µg/mL] | MIC [11] [µg/mL] | MIC (Pichia kudriavzevii [12]) [µg/mL] | MFC (Candida albicans [13]) [µg/mL] | MIC (Candida albicans [13]) [µg/mL] | IC50 (Fatty acid synthase) [µM] | MIC (Candida dubliniensis [14]) [µg/mL] | MIC (Pichia kudriavzevii [15]) [µg/mL] | MIC (Candida albicans [17]) [µg/mL] | MIC (Cryptococcus neoformans [18]) [µg/mL] | MIC (Candida albicans [23]) [µg/mL] | IC50 [24] [µg/mL] | other results |
| --- | --- | --- | --- | --- | --- | --- | --- | --- | --- | --- | --- | --- | --- | --- | --- | --- | --- | --- | --- | --- | --- |
| C/C=C/C=C/C=C/C1=CC2=CC(=O)[C@](C)(OC(=O)C[C@H](C)O)C(=O)C2=CO1 | < 1.6 | 14.8 (≈ 40 µM) | 1.6 (≈ 4.32 µM) | < 1.6 | 10 | 41.6 (≈ 112 µM) | 12.5 (≈ 33.7 µM) | 16.3 (≈ 44 µM) | 25 (≈ 67.5 µM) | < 1.6 | 25 (≈ 67.5 µM) | 6.25 (≈ 16.9 µM) | 3.13 (≈ 8.45 µM) | > 2700 | 12.5 (≈ 33.7 µM) | 50 (≈ 135 µM) | 7.8 (≈ 21.1 µM) | < 1.6 | 50 | 250 (≈ 675 µM) | MIC (Candida tropicalis [2]): 6.25 µg/mL (≈ 16.9 µM); MIC (Candida tropicalis [16]): 6.25 µg/mL (≈ 16.9 µM); MIC (Papiliotrema laurentii [19]): < 1.6 µg/mL; MIC (Saccharomyces cerevisiae [20]): 8.2 µg/mL (≈ 22.1 µM); MIC (Candida parapsilosis [21]): 50 µg/mL (≈ 135 µM); MIC (Nakaseomyces glabratus [22]): 50 µg/mL (≈ 135 µM); MIC (Nakaseomyces glabratus [25]): 25 µg/mL (≈ 67.5 µM); MIC (Candida albicans [26]): 7.8 µg/mL (≈ 21.1 µM) |
| C/C=C/C=C/C=C/C1=CC2=CC(=O)[C@](C)(OC(=O)C[C@H](C)O)C(=O)C23OC3O1 (stereo not given in full) | 6.25 (≈ 16.2 µM) | 15.6 (≈ 40.4 µM) | 1.6 (≈ 4.14 µM) | 25 (≈ 64.7 µM) | 8 | 37.5 (≈ 97 µM) | 9.4 (≈ 24.3 µM) | 8.3 (≈ 21.5 µM) | 20.3 (≈ 52.5 µM) | < 1.6 | 12.5 (≈ 32.3 µM) | 25 (≈ 64.7 µM) | 6.25 (≈ 16.2 µM) | > 2590 | 18.8 (≈ 48.7 µM) | 25 (≈ 64.7 µM) | 7.8 (≈ 20.2 µM) | 3.12 (≈ 8.07 µM) | 50 | 160 (≈ 414 µM) | Activity (Papiliotrema laurentii [19]): Active; MIC (Saccharomyces cerevisiae [20]): 5.9 µg/mL (≈ 15.3 µM); MIC (Candida parapsilosis [21]): 62.5 µg/mL (≈ 162 µM); MIC (Nakaseomyces glabratus [22]): 83.3 µg/mL (≈ 216 µM); MIC (Nakaseomyces glabratus [25]): 29.2 µg/mL (≈ 75.6 µM); MIC (Candida albicans [26]): 3.9 µg/mL (≈ 10.1 µM) |
| C/C=C/C/C=C/CCC(=O)[C@H]1O[C@H]1C(N)=O [CERULENIN] | – | – | – | – | – | – | – | – | – | – | – | 5 (≈ 22.4 µM) | 5 (≈ 22.4 µM) | 2.24 | – | – | – | – | > 1000 | 0.5 (≈ 2.24 µM) | inhibition zone (IZ) (Candida albicans [27]): 20 mm |
